Where two headings read alike, the source gives them in different places.
Columns and labels:
[1] = humans; cited from earlier work
[2] = format: in vivo, human; settings: for Median Tmax (range) / Cmax / t½: 100 mg single oral dose, Part 3; for Cmax: arithmetic mean (SD); for t½: mean ± SD
[3] = Fasting and postprandial serum triglycerides and fasting lipids; format: in vivo, human
Method in brief: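 Part 2, randomized 4:1 to drug or placebo with food, once daily or every 12 hours on days 1‑14. Fasting lipids were sampled after overnight fasts over 16 days. Total cholesterol, direct LDL and HDL were run on an automated chemistry analyzer. Postprandial triglycerides: 12 serial samples over 24 h on days 0 and 12. AUEC by trapezoid rule, averaged as AUEC24/24 when first, last and ≥75% of samples were available. Baseline was the mean of 0‑h values on days 0‑1.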

hepatic DNL = assay: Fructose-stimulated hepatic DNL inhibition; format: in vivo, human
Method in brief: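 Part 2, with baseline on day −6 and repeat on day 14 of dosing. On the evening/night before each challenge, subjects drank 4 doses of 70% D2O (60 mL each). Oral fructose 0.25 g/kg was then given every 30 min from 0 to 9.5 h, with dosing at 0 h. Body‑water deuterium was measured. Triglyceride‑palmitate was isolated from plasma by Folch extraction and TLC, and its methyl ester analysed by GC‑pyrolysis isotope‑ratio MS. Basal‑adjusted % newly made palmitate and AUEC10 were calculated.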

[4] = format: in vivo, human; settings: for AUCtau / Cmax: mean (SD)
[5] = Plasma pharmacokinetics, single ascending oral doses after overnight fast; format: in vivo, human; settings: fasted, Part 1; for AUC0‐∞ / Cmax: arithmetic mean (SD); for t½: mean ± SD
Method in brief: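 Randomized, double‑blind, placebo‑controlled interleaving crossover in 2 cohorts of 8. Each cohort received 4 ascending single doses, ≥10 days apart, taken with water after a ≥10‑h overnight fast. Blood sampled up to 72 h postdose. Plasma was extracted by protein precipitation with a stable‑isotope internal standard and measured by LC‑MS/MS with calibration 2.00–1000 ng/mL (LLOQ 2.00 ng/mL). Noncompartmental parameters were summarized descriptively by dose.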

[6] = Platelet count and mean platelet volume; format: in vivo, human
[7] = rats; cited from earlier work
[8] = Safety and tolerability: adverse events, vital signs, ECG; format: in vivo, human
Method in brief: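 Observed and self‑reported AEs, clinically significant physical‑exam changes and abnormal laboratory results were recorded. Vital signs and 12‑lead ECGs were monitored throughout. In Part 2, AEs were tallied separately for drug alone (days 1‑13) and for the periods with fructose/D2O. The safety set was everyone receiving ≥1 dose of study drug or fructose/D2O. Data were reviewed on an ongoing basis and summarized descriptively.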

[9] = monkeys; cited from earlier work
[10] = 100 mg single dose, high‐fat meal vs fasted
[11] = 100 mg every 12 hours, same withdrawn subject

SMILES: Cc1nc2ccc(C(=O)N3CCC4(CC3)CC(=O)c3c(cnn3C(C)C)C4)cc2[nH]1 [PF‐05175157]
- platelet count [1]: decreased platelet count

SMILES: COc1cc(C(=O)N2CCC3(CC2)CC(=O)c2c(cnn2C(C)C)C3)cc(-c2ccc(C(=O)O)cc2)n1 [PF‐05221304]
- Geometric mean AUC0‐∞ ([2]; 100 mg single dose, fasted): 79 320 ng·h/mL
- geometric mean Cmax ([2]; 100 mg single dose, fasted, CV% 25%): 7479 ng/mL
- Geometric mean AUC0‐∞ ([2]; 100 mg single dose, fed): 72 360 ng·h/mL
- geometric mean Cmax ([2]; 100 mg single dose, fed, CV% 41%): 5592 ng/mL
- decrease of AUC0‐∞ with food [2, 10]: ~9%
- plasma Cmax reduction with food [2, 10]: 25%
- Median Tmax (range) ([2]; fasted state): 2.5 (1.0‐3.0) h
- Cmax ([2]; fasted state): 7671 (1699.8) ng/mL
- t½ ([2]; fasted state): 12.3 ± 2.0 h
- Median Tmax (range) ([2]; fed state): 5.0 (2.0‐8.0) h
- Cmax ([2]; fed state): 5947 (1982.1) ng/mL
- t½ ([2]; fed state): 13.2 ± 3.5 h
- elevated fasting serum triglyceride levels (1 subject) [3, 11]: 2.1 fold
- elevated postprandial serum triglyceride levels (1 subject) [3, 11]: 2.6 fold
- fasting and postprandial serum triglyceride levels ([3]; repeated daily doses ≥40 mg/day): increased
- Adjusted % inhibition of newly made triglyceride‐palmitate (DNL), AUEC10 (hepatic DNL; 10 mg Q12H, day 14 vs baseline (day −6)): 80.0%
- hepatic DNL inhibition over a 10‐hour period postdose (hepatic DNL; doses <40 mg/day): ≤ 80%
- inhibition of DNL (AUEC of newly made triglyceride‐palmitate), near‐maximal (hepatic DNL; doses ≥40 mg/day, 14 days): > 90%
- Median Tmax (range) ([4]; Day 1, 1 mg every 12 hours): 3.0 (3.0‐5.0) h
- AUCtau ([4]; Day 1, 1 mg every 12 hours): 384.5 (71.1) ng·h/mL
- Cmax ([4]; Day 1, 1 mg every 12 hours): 54.4 (9.0) ng/mL
- Median Tmax (range) ([4]; Day 1, 3 mg every 12 hours): 5.0 (2.0‐6.0) h
- AUCtau ([4]; Day 1, 3 mg every 12 hours): 1038 (131.4) ng·h/mL
- Cmax ([4]; Day 1, 3 mg every 12 hours): 142.7 (21.2) ng/mL
- Median Tmax (range) ([4]; Day 1, 10 mg every 12 hours): 3.5 (1.0‐5.0) h
- AUCtau ([4]; Day 1, 10 mg every 12 hours): 3811 (767.3) ng·h/mL
- Cmax ([4]; Day 1, 10 mg every 12 hours): 584.6 (91.2) ng/mL
- Median Tmax (range) ([4]; Day 1, 30 mg every 12 hours): 5.0 (3.0‐5.0) h
- Cmax ([4]; Day 1, 30 mg every 12 hours): 1689 (256.7) ng/mL
- Median Tmax (range) ([4]; Day 1, 40 mg once daily): 4.0 (2.0‐8.0) h
- Cmax ([4]; Day 1, 40 mg once daily): 1986 (591.8) ng/mL
- Median Tmax (range) ([4]; Day 1, 100 mg every 12 hours): 3.5 (0.5‐5.0) h
- Cmax ([4]; Day 1, 100 mg every 12 hours): 6831 (1388.6) ng/mL
- Median Tmax (range) ([4]; Day 1, 100 mg once daily): 4.0 (2.0‐6.0) h
- Cmax ([4]; Day 1, 100 mg once daily): 5965 (1252.2) ng/mL
- Median Tmax (range) ([4]; Day 7, 1 mg every 12 hours): 3.0 (2.0‐5.0) h
- AUCtau ([4]; Day 7, 1 mg every 12 hours): 760.4 (202.4) ng·h/mL
- Cmax ([4]; Day 7, 1 mg every 12 hours): 91.4 (19.3) ng/mL
- Median Tmax (range) ([4]; Day 7, 3 mg every 12 hours): 5.0 (3.0‐5.1) h
- AUCtau ([4]; Day 7, 3 mg every 12 hours): 2264 (484.8) ng·h/mL
- Cmax ([4]; Day 7, 3 mg every 12 hours): 283.1 (49.1) ng/mL
- Median Tmax (range) ([4]; Day 7, 10 mg every 12 hours): 5.0 (5.0‐6.0) h
- AUCtau ([4]; Day 7, 10 mg every 12 hours): 8334 (2131.6) ng·h/mL
- Cmax ([4]; Day 7, 10 mg every 12 hours): 1009 (215.9) ng/mL
- Median Tmax (range) ([4]; Day 7, 30 mg every 12 hours): 5.0 (3.0‐6.0) h
- Cmax ([4]; Day 7, 30 mg every 12 hours): 3229 (741.0) ng/mL
- Median Tmax (range) ([4]; Day 7, 40 mg once daily): 4.0 (3.0‐6.0) h
- Cmax ([4]; Day 7, 40 mg once daily): 2654 (674.6) ng/mL
- Median Tmax (range) ([4]; Day 7, 100 mg every 12 hours): 3.5 (3.0‐5.0) h
- Median Tmax (range) ([4]; Day 7, 100 mg once daily): 4.0 (2.0‐6.0) h
- Cmax ([4]; Day 7, 100 mg once daily): 7894 (1117.5) ng/mL
- excreted in urine as unchanged drug over the dosing interval (Aeτ) ([4]; day 7, Part 2): Less than 1%
- accumulation for AUCtau ([4]; every‐12‐hour dosing): approximately 2 fold
- median Tmax ([4]; multiple oral doses 1‐100 mg every 12 hours and 40‐100 mg once daily with food): 3 to 5 h
- accumulation for AUCtau ([4]; once‐daily dosing): approximately 1.5 fold
- steady state achieved (trough concentrations) ([4]; repeated dosing, Part 2): ≤ 7 days
- Median Tmax (range) ([5]; 1 mg single oral dose): 2.0 (1.0‐3.0) h
- AUC0‐∞ ([5]; 1 mg single oral dose): 670.5 (182.2) ng·h/mL
- Cmax ([5]; 1 mg single oral dose): 48.3 (8.2) ng/mL
- t½ ([5]; 1 mg single oral dose): 13.6 ± 3.4 h
- Median Tmax (range) ([5]; 3 mg single oral dose): 2.5 (1.1‐4.0) h
- AUC0‐∞ ([5]; 3 mg single oral dose): 2508 (476.0) ng·h/mL
- Cmax ([5]; 3 mg single oral dose): 177.0 (46.3) ng/mL
- t½ ([5]; 3 mg single oral dose): 13.5 ± 3.5 h
- Median Tmax (range) ([5]; 10 mg single oral dose): 3.0 (1.0‐5.0) h
- AUC0‐∞ ([5]; 10 mg single oral dose): 8603 (1603.8) ng·h/mL
- Cmax ([5]; 10 mg single oral dose): 608.5 (134.0) ng/mL
- t½ ([5]; 10 mg single oral dose): 18.3 ± 2.3 h
- Median Tmax (range) ([5]; 30 mg single oral dose): 2.0 (0.5‐4.0) h
- Cmax ([5]; 30 mg single oral dose): 2008 (421.7) ng/mL
- t½ ([5]; 30 mg single oral dose): 17.6 ± 2.6 h
- Median Tmax (range) ([5]; 100 mg single oral dose): 2.0 (1.0‐4.0) h
- Cmax ([5]; 100 mg single oral dose): 7435 (1904.5) ng/mL
- t½ ([5]; 100 mg single oral dose): 16.0 ± 3.6 h
- Median Tmax (range) ([5]; 200 mg single oral dose): 2.0 (0.5‐4.0) h
- t½ ([5]; 200 mg single oral dose): 15.3 ± 3.4 h
- Median Tmax (range) ([5]; 240 mg single oral dose): 1.5 (1.0‐4.0) h
- t½ ([5]; 240 mg single oral dose): 15.2 ± 2.8 h
- maximum decline from day 0 in platelet count (1 subject, moderate AE) ([6]; 100 mg every 12 hours, day 13 + 24 hours, one person): 53 000 /µL
- platelet volume ([6]; doses ≥20 mg/day administered every 12 hours): increases in platelet volume
- platelet count ([6]; repeated doses ≤40 mg/day): No change in platelet count
- platelet count ([6]; repeated dosing ≥60 mg/day): gradual decline in platelet count from day 7 onward
- lowest platelet count observed ([6]; repeated dosing, Part 2): ≥ 100 000 /µL
- platelet count ([6]; single doses, 1‐ to 240‐mg dose range): did not change
- asymmetric hepatic distribution [7]: ≥ 100 fold
- subjects with AEs ([8]; Part 1 (single doses, PF‐05221304 or placebo periods)): 5 subjects
- subjects with AEs ([8]; Part 3 (100 mg single dose fed/fasted)): 3 subjects
- vital signs or cardiac conduction intervals (12‐lead ECG) ([8]; all parts): no clinically significant changes
- tolerability ([8]; single 1‐240 mg, repeated 2‐200 mg daily): well tolerated at all doses
- maximum tolerated dose ([8]; up to 240 mg single, 200 mg/day repeated): not identified
- asymmetric hepatic distribution [9]: ≥ 100 fold

— paper PMC7317421 (Clinical Pharmacology in Drug Development, 2020)
